The values below come from ChEMBL document CHEMBL5137129, “Anti-HIV Macrocyclic Daphnane Orthoesters with an Unusual Macrocyclic Ring from Edgeworthia chrysantha” (J Nat Prod, 2022).

Structures are written as SMILES.

Data set [1] deals with Human immunodeficiency virus 1. In words: Anti-HIV activity against Human immunodeficiency virus 1 […] infected in human MT4 cells assessed as inhibition of viral infection measured after 4 days by serial dilution based p24 ELISA analysis. Type of data set: functional, organism-based. Conditions: Human immunodeficiency virus 1, MT4, 96 h. The method in brief: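 HIV-1 NL4-3 at MOI 0.001 infected MT4 cells with compounds present at various concentrations (4-fold serial dilutions across the inhibitory phase). Fresh compound-containing medium was added 48 h post-infection. Replication was read by p24 ELISA at 4 days post-infection. Dose-response curves came from three independent experiments.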

Data set [2] has as its system MT4. In words: Cytotoxicity against human MT4 cells assessed as inhibition of cell growth by measuring ATP by CellTiter-Glo luminescent cell viability assay. In kind it is toxicity, cell-based. The procedure, abridged:
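MT4 cells were cultured in parallel with the anti-HIV-1 cultures (NL4-3, MOI 0.001, 4 days, medium with compound refreshed at 48 h). Viability was read as ATP of metabolically active cells by CellTiter-Glo luminescence. Dose-response curves came from three independent experiments.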
For orientation: In ATP-based viability assays light output follows the ATP content of the culture.

For orientation: EC50 means the midpoint of the concentration-response curve. A word on the IC50: it is the concentration that inhibits the measured activity by half.

Consider `C=C(C)[C@@]12OC34CCC/C=C\CCCC[C@H](CCC)[C@@H]5[C@@H]6[C@]7(O[C@]5(C)OC7=O)[C@H](O)[C@@]5(CO)O[C@H]5[C@@H]([C@H]1O3)[C@]6(O4)[C@H](C)[C@H]2OC(C)=O`, for which, in data set [1], the EC50 is above 32 nM. For the same compound, the IC50 in data set [2] is above 32 nM. As to `C=C(C)[C@@]12OC34CCC/C=C\CCCC[C@H](CCC)[C@@H]5[C@@H]6[C@]7(O[C@]5(C)OC7=O)[C@H](O)[C@@]5(CO)O[C@H]5[C@@H]([C@H]1O3)[C@]6(O4)[C@H](COC(=O)C(C)C)[C@H]2OC(C)=O`, the EC50 in data set [1] came out at 29.3 nM. Also, the IC50 in data set [2] is above 32 nM. On the same counts, the results for `C=C(C)[C@@]12OC34CCC/C=C\CCCC[C@H](CCC)[C@H]5[C@H](C)C(=O)[C@@]6(O)[C@H](O)[C@@]7(CO)O[C@H]7[C@@H]([C@H]1O3)[C@](O4)([C@H](C)[C@H]2OC(C)=O)[C@H]56` are 8.4 nM and above 32 nM. For `C=C(C)[C@@]12OC34CCC/C=C\CCCC[C@H](CCC)[C@H]5[C@H](C)C(=O)[C@@]6(O)[C@H](O)[C@@]7(CO)O[C@H]7[C@@H]([C@H]1O3)[C@](O4)([C@H](COC(=O)C(C)C)[C@H]2OC(C)=O)[C@H]56`, in that order: 2.9 nM and 21.3 nM.

On to `C=C(C)[C@]12C[C@@H](COC(=O)c3ccccc3)[C@@]34OC5(O[C@@H]1[C@@H]3[C@@H]1O[C@]1(CO)[C@@H](O)[C@@]1(O)[C@H]4[C@H]([C@H](C)[C@@H]1OC(=O)c1ccccc1)[C@H](C)CCCCCC[C@H]5O)O2`, for which the IC50 in data set [2] is above 32 nM. As for `C=C(C)[C@@]12OC34CCC/C=C\CCCC[C@H](CCC)[C@@H]5[C@@H]6[C@]7(O[C@]5(C)OC7=O)[C@H](O)[C@@]5(CO)O[C@H]5[C@@H]([C@H]1O3)[C@]6(O4)[C@H](COC(=O)c1ccccc1)[C@H]2OC(C)=O`, the EC50 in data set [1] was above 32 nM. In data set [2], the half-maximal inhibitory concentration (IC50) is above 32 nM.
